Values joined by “and” are separate entries in the source; they are usually repeats but may differ in a detail not shown here. Equal entries are not always repeated.
How the values were obtained:
BAX/Bcl-2 ratio = assay: Western blot analysis, BAX/Bcl-2 ratio; format: cell-based, human; settings: HepG-2, 9.52 µM, 48 h
Method in brief: (§1)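 HepG-2 treated 48 h with 9.52 µM test compound or DMSO control. Lysed at pH 7.4 (Tris, EDTA, EGTA, NaCl, NP-40, Triton X-100, protease/phosphatase inhibitors), freeze-thawed at −80 °C, sonicated and centrifuged. 30 µg protein run on SDS-PAGE and blotted to PVDF. Primary antibody 1:1000 overnight at 4 °C; HRP secondary 1:2000. ECL detection; bands normalized to β-actin, control set to 1; mean ± SEM, n=3.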

A549 lung cancer cells = assay: In vitro antitumor MTT assay, A549; format: cell-based, human
Method in brief: (§2)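 ATCC cell lines grown in RPMI-1640 with 10% FBS, penicillin/streptomycin, at 37 °C and 5% CO2. Seeded at 1.0×10^4 cells/well for 48 h, then treated 24 h with a range of test compound concentrations. MTT (5 mg/mL solution) added for 4 h; formazan dissolved in DMSO and read at 570 nm. IC50 from percent viability; mean ± S.D. of three separate experiments.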

p53 = assay: Western blot analysis, p53; format: cell-based, human; settings: 48 h
Method in brief: as §1

[1] = In vitro antitumor MTT assay, Caco-2; format: cell-based, human; settings: human, Caco-2
Method in brief: as §2

[2] = test system: Caco-2 colon cancer cells; assay: In vitro antitumor MTT assay, Caco-2; format: cell-based, human; settings: Homo sapiens, Caco-2, 24 h, read-out: IC50 Caco-2
Method in brief: as §2

BAX = assay: Western blot analysis, BAX; format: cell-based, human; settings: HepG-2, 9.52 µM, 48 h
Method in brief: as §1

MDA breast cancer cells = assay: In vitro antitumor MTT assay, MDA; format: cell-based, human
Method in brief: as §2

caspase-3 = assay: Western blot analysis, caspase-3; format: cell-based, human; settings: HepG-2, 9.52 µM, 48 h
Method in brief: as §1

HepG-2 hepatoma cells = assay: In vitro antitumor MTT assay, HepG-2; format: cell-based, human; settings: WISH versus HepG-2
Method in brief: as §2

WISH normal cell line = assay: Cytotoxic effect against normal cell line; format: cell-based; settings: read-out: IC50 WISH
VEGFR-2 kinase = VEGFR-2 kinase (Homo sapiens, UniProt P35968); assay: biochemical; settings: VEGFR-2, IC50, VEGFR-2 Kinase Assay Kit (BPS-Bioscience), luminescence
VEGFR-2 kinase, sequence (P35968 20-1356): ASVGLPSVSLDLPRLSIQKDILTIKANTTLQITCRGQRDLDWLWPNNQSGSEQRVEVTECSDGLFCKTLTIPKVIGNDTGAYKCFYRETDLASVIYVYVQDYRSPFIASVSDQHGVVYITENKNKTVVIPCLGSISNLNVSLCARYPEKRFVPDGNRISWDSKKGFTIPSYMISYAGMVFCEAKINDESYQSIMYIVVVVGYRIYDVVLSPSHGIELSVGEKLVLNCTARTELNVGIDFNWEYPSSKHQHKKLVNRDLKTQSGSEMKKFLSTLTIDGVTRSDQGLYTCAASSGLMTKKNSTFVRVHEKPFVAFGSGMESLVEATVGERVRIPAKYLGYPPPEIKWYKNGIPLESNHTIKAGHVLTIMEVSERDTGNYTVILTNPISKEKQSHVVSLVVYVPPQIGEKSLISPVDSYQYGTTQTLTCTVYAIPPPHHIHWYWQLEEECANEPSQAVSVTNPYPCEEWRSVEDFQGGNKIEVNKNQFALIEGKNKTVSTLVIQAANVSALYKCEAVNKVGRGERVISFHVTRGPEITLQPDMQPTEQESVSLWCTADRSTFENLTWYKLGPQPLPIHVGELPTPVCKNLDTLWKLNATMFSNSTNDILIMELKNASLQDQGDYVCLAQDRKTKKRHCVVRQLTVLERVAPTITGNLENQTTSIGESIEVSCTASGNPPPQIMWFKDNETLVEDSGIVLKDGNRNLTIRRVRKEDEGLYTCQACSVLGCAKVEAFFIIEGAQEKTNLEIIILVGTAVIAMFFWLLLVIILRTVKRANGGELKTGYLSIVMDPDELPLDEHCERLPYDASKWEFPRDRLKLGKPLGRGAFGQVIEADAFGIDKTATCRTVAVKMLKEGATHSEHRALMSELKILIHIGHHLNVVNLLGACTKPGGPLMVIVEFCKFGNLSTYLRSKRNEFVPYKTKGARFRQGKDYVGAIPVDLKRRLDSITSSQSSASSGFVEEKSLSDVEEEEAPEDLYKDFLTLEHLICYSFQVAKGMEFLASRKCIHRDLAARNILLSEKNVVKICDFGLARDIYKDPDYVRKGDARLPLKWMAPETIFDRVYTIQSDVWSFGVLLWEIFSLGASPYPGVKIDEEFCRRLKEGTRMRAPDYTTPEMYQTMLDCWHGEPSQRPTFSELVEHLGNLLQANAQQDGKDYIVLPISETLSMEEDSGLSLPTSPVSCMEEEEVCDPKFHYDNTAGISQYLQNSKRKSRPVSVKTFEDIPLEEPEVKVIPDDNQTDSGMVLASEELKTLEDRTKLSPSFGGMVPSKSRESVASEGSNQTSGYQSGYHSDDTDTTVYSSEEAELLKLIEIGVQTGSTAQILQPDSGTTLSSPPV

HepG-2 cells [3] = assay: Annexin V-FITC/PI apoptosis assay; format: cell-based, human
Method in brief: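 HepG-2 cells seeded and incubated 24 h, then exposed to test compound at 9.52 µM. Harvested cells washed 3× in PBS, […] double-stained with Annexin V-FITC/propidium iodide for 20 min in the dark. Early/late apoptotic and necrotic fractions measured by flow cytometry. Mean ± SEM of 3 experiments; unpaired t-test versus untreated control.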

HepG-2 cells [4] = assay: Cell cycle analysis; format: cell-based, human; settings: HepG-2, 9.52 µM, 48 h
Bcl-2 = assay: Western blot analysis, Bcl-2; format: cell-based, human; settings: HepG-2, 9.52 µM, 48 h
Method in brief: as §1

O=C(CN1CCN(c2nc3ccccc3nc2Cl)CC1)NCc1ccccc1 [Compound 11, N-benzyl-2-(4-(3-chloroquinoxalin-2-yl)piperazin-1-yl)acetamide]
increase in BAX/Bcl-2 ratio compared to control (BAX/Bcl-2 ratio): 4 fold
Protein Level (Normalized to β-Actin) BAX/Bcl-2 Ratio (BAX/Bcl-2 ratio; control set to 1, mean ± SEM): 4.25 ± 0.47
IC50 (A549 lung cancer cells; Homo sapiens, A549, 24 h, read-out: IC50 A549): 10.6 µM
selectivity index to A549 (A549 lung cancer cells; WISH versus A549): 12.18
increase in P53 expression compared to control (p53; HepG-2, 9.52 µM (IC50 value)): 3 fold
Protein Level (Normalized to β-Actin) P53 (p53; HepG-2, 9.52 µM, control set to 1, mean ± SEM): 3.07 ± 0.24
selectivity ratio at 24 h [1]: 10.4
IC50 [2]: 12.5 µM
BAX protein expression level compared to control (BAX; in words): double increase
Protein Level (Normalized to β-Actin) BAX (BAX; control set to 1, mean ± SEM): 2.16 ± 0.22
IC50 (MDA breast cancer cells; Homo sapiens, 24 h, read-out: IC50 MDA): 11.5 µM
selectivity index to MDA (MDA breast cancer cells; WISH versus MDA): 11.22
increase in caspase-3 level compared to untreated cells (caspase-3): 2.3 fold
Protein Level (Normalized to β-Actin) Caspases-3 (caspase-3; control set to 1, mean ± SEM): 2.32 ± 0.11
selectivity index to HepG-2 (HepG-2 hepatoma cells): 13.57
IC50 (WISH normal cell line): 129 µM
IC50 (VEGFR-2 kinase): 0.19 µM and 0.192 µM
increase of early apoptosis rate compared to control (HepG-2 cells [3]; HepG-2, 9.52 µM): about 9 fold
increase of late apoptosis compared to control (HepG-2 cells [3]; HepG-2, 9.52 µM): 3 fold
Necrosis (HepG-2 cells [3]; HepG-2, 9.52 µM, 48 h, control 0.11, mean ± SEM): 0.17 ± 0.01
Apoptosis, Late (HepG-2 cells [3]; HepG-2, 9.52 µM, 48 h, control 0.13, mean ± SEM): 0.38 ± 0.09
Apoptosis, Early (HepG-2 cells [3]; HepG-2, 9.52 µM, 48 h, control 4.75, mean ± SEM): 43.60% and 43.60 ± 4.16 %
effect on HepG-2 necrosis (HepG-2 cells [3]; HepG-2, 9.52 µM, in words): weak effect
viability at 9.52 µM (HepG-2 cells [3]; Homo sapiens, HepG2, 48 h, read-out: Viable cells): 56 ± 4.19%
cell accumulation in the G2/M phase (HepG-2 cells [4]; control 15.16%): 25.22%
cell accumulation rate at S phase (HepG-2 cells [4]; control 20.14%): 46.10%
cell accumulation percentage in phase G1 (HepG-2 cells [4]; control 63.18%): 27.37%
Bcl-2 expression level compared to control (Bcl-2; in words): decreased to half
Protein Level (Normalized to β-Actin) Bcl-2 (Bcl-2; control set to 1, mean ± SEM): 0.50 ± 0.03

Reference: article PMC8904266 (Drug Design, Development and Therapy, 2022)
